Source: publication PMC11184607 (ACS Pharmacology & Translational Science, 2024)
Bridge positions count the residues as written; N and C are the ends. Square brackets hold non-standard residues; d marks the D form. Peptide text beside a SMILES is read from it. * marks the point of attachment. NMeTrp(1-(4-Br-benzyl)) = CN[C@@H](Cc1cn(Cc2ccc(Br)cc2)c2ccccc12)C(=O)O; Butanoyl(2R-oxy,4-CN) = N#CCC[C@@H](O)C(=O)O; Abu(4,4,4-F3) = N[C@@H](CC(F)(F)F)C(=O)O; dNMeaIle = CC[C@H](C)[C@@H](NC)C(=O)O; NMe2Val = CC(C)[C@@H](C(=O)*)N(C)C; NMeI = CC[C@H](C)[C@H](NC)C(=O)O; NMeT = CN[C@H](C(=O)O)[C@@H](C)O; NMeL = CN[C@@H](CC(C)C)C(=O)O; Hiv = CC(C)[C@H](O)C(=O)O; NMeS = CN[C@@H](CO)C(=O)O; NMeA = CN[C@@H](C)C(=O)O; dNMeA = CN[C@H](C)C(=O)O

Legend:
SPs of Sec61 substrates = details: read-out: IC50, SPs of other (insensitive) Sec61 substrates; cited from earlier work
SF-295 GBM cells = test: Cell viability; format: cell-based, human; details: 72 h
Summary of the method: (§1)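 Cells are grown at 37 °C in 5% CO2. U87-MG and U251 are in MEM with 10% FBS, SF-268 in DMEM with 10% FBS, and SF-295 in RPMI 1640 with 10% FBS. HUVECs are pooled donors. Exposure is to the test compound (0.1 nM–1 μM) or 0.1% DMSO for 72 h. Viability is read by ATP luminescence as % of vehicle, n = 3 wells. […] comes from a logistic nonlinear fit over three independent comparisons.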

[1] = system: WT and mutant (R66I) Sec61α HCT116 colon cancer cells; test: Viability of WT versus Sec61α R66I mutant HCT116 cells; format: cell-based, human; details: for Effect of Sec61α R66I mutation on cytotoxic response relative to WT HCT116 cells: 72 h and 6 days (3 + 3 day exposure)
VEGF-A = VEGF-A in cell culture medium by ELISA; format: cell-based, human; details: 1 µM, sustained 24 h after removal
Hsp90 = test: Immunoblot of Hsp90 in U87-MG cells; format: cell-based, human; details: 1 30 nM, 2 1 μM, 24 h
Summary of the method: (§2)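 U87-MG cells in MEM with 10% FBS are exposed 24 h to test compound (30 nM or 1 μM) or 0.1% DMSO. Protein-matched lysates (BCA) are run on SDS-PAGE, transferred to PVDF and detected with HRP secondary. Signals are normalized to α-tubulin and expressed relative to control. Three independent experiments; one-way ANOVA then t-test.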

[2] = system: patient-derived GSCs (M120, MGG6, M76, GBM8, and 157); format: cell-based, human; details: read-out: EC50 values, five GSC lines (M120, MGG6, M76, GBM8, 157); 72 h
U87-MG GBM cells = test: Cell viability; format: cell-based, human; details: 72 h
Summary of the method: as §1

[3] = system: human cytokines and chemokines in the SF-268 secretome; test: Secretome profiling of human cytokines/chemokines in SF-268 conditioned medium; format: cell-based; details: SF-268, 1 μM, medium collected 24 h after removal, relative to vehicle
Summary of the method: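 SF-268 cells are seeded in 96-well plates; next day they get complete medium with test compound (1 μM) or 0.1% DMSO for 24 h. Medium is then replaced by serum-free medium for a further 24 h. Conditioned medium is concentrated by centrifugation (75 min, 4000g), flash-frozen and run on a 48-plex multiplex laser-bead cytokine/chemokine immunoassay. 43 analytes are quantified (five below detection dropped); data are % of vehicle.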

[4] = system: HEK293FRT cells expressing WT or mutant (R66I) Sec61α; test: Viability of WT versus Sec61α R66I mutant HEK293 cells; format: cell-based, human; details: 72 h or 3 + 3 day exposure
Summary of the method: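 HEK293FRT cells carrying Sec61α R66I, with wild-type comparators, are grown in DMEM with 10% FBS, 6 mM L-glutamine and 1 mM pyruvate. They are exposed to increasing test compound concentrations or 0.1% DMSO for 72 h, or 3 + 3 days to avoid nutrient deprivation. ATP viability is read as % of vehicle, n = 3 wells. Logistic nonlinear fit; ≥3 independent experiments.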

VCAM1 [5] = test: Immunoblot of TNFα-stimulated VCAM1 in SF-295 cells; format: cell-based, human; details: for Efficacy in suppressing TNFα-stimulated VCAM1 expression: 1 µM, 24 h; for IC50: read-out: IC50, VCAM1 expression, TNFα 10 ng/mL, 24 h
Summary of the method: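 SF-295 cells (RPMI 1640, 10% FBS) are cotreated 24 h with increasing concentrations of test compound plus TNFα 10 ng/mL. Controls are 0.1% DMSO-treated and untreated cells. VCAM1 and ICAM1 are immunoblotted after SDS-PAGE and PVDF transfer. Signals are normalized to a loading control. Concentration–response is fit to a logistic equation by nonlinear regression.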

Hsp70 = test: Immunoblot of Hsp70 in U87-MG cells; format: cell-based, human; details: 1 30 nM, 2 1 μM, 24 h
Summary of the method: as §2

BiP = test: Immunoblot of BiP expression; format: cell-based, human; details: for BiP expression: HUVECs and U87-MG cells, 1 μM, 24 h
VCAM1 [6] = test: Immunoblot of VCAM1 transiently expressed in HEK293 cells; format: cell-based, human; details: 1 µM, 24 h
calreticulin (CALR) = test: Immunoblot of calreticulin expression in U87-MG cells; format: cell-based, human; details: 1 μM, 24 h
Summary of the method: as §2

[7] = molecular target: Gaussia luciferase (GLuc); test: Gaussia luciferase; format: cell-based, human; details: 18 h; for Functional inhibition of GLuc secretion: relative to 1–3 or AprA
Summary of the method: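 U87-MG cells stably express GLuc after lentiviral transduction. Cells are seeded at 3000/well, allowed to adhere overnight, then given test compound or 0.1% DMSO for 18 h. Conditioned medium is read for luminescence with 1.2 μM final coelenterazine (3 s wait, 0.5 s integration). Adherent-cell ATP viability is read at the same time. Data are % of vehicle; IC50 comes from a logistic nonlinear fit; n ≥3 independent experiments.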

cancer cell lines = details: cited from earlier work
[8] = system: UPR markers (BiP, CHOP, sXBP1, GADD34, IRE1) mRNA; test: qPCR of ER stress; format: cell-based, human; details: 300 nM, 24 h
Summary of the method: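 GSC neurospheres (MGG6, 83, M76, GBM8) are treated 24 h with test compound 80 nM, thapsigargin 300 nM, both together, or 0.1% DMSO. BiP, CHOP, sXBP1, GADD34 and IRE1 mRNA are measured by qPCR normalized to GAPDH and expressed as fold-change versus vehicle.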

CC(C)C[C@@H]1NC(=O)[C@H](Cc2cn(Cc3ccc(Br)cc3)c3ccccc23)N(C)C(=O)[C@H](CC(F)(F)F)NC(=O)[C@H](CC(C)C)N(C)C(=O)[C@H](CC(F)(F)F)NC(=O)[C@@H](CCC#N)OC(=O)[C@H](C)N(C)C1=O [KZR-8445] (cyclo(L[NMeA][Butanoyl(2R-oxy,4-CN)][Abu(4,4,4-F3)][NMeL][Abu(4,4,4-F3)][NMeTrp(1-(4-Br-benzyl))]))
IC50 (SPs of Sec61 substrates): > 25000 nM

CC[C@H](C)[C@H]1C(=O)N[C@@H](C)C(=O)N(C)[C@@H](CC(C)C)C(=O)N[C@@H](Cc2ccc(OC)cc2)C(=O)N(C)[C@H](C)C(=O)O[C@H](C)[C@H](N(C)C(=O)[C@H](CC(C)C)N(C)C(=O)[C@H](COC)N(C)C(=O)[C@@H](OC(=O)[C@H](C(C)C)N(C)C)C(C)C)C(=O)N(C)[C@@H](COC)C(=O)N1C [compound 2, [L-Hiv^2]-CbA] (NMe2Val-[Hiv][NMeS](Me)[NMeL][NMeT][NMeS](Me)[NMeI]A[NMeL]Y(Me)[dNMeA]; ester 4-C)
Fold less sensitive than 1, SF-295 cells (SF-295 GBM cells): 5 fold
Effect of Sec61α R66I mutation on cytotoxic response relative to WT HCT116 cells [1]: decrease in cytotoxic efficacy
Inhibition of VEGF-A at 24 h (VEGF-A): statistically significant inhibition
Hsp90 expression (Hsp90): upregulation
EC50 [2]: < 3000 nM
Fold less potent than 1, U87-MG cells (U87-MG GBM cells): approximately 13 fold
Number of the 43 secreted proteins whose expression was decreased by <50% [3]: 24
Response of mutant Sec61(R66I) HEK293 cells relative to WT [4]: patterns of resistance
Fold greater sensitivity of VCAM1 to 2 than to 3 (VCAM1 [5]): approximately 7 fold
Efficacy in suppressing TNFα-stimulated VCAM1 expression (VCAM1 [5]): fully efficacious
IC50 (VCAM1 [5]): 88 nM
Hsp70 expression (Hsp70): upregulation
BiP expression, GSC line 83 (BiP; 1 250 nM and 500 nM, 2 3 µM, 72 h): decrease
BiP expression (BiP): suppressed
Level of VCAM1 transiently expressed in HEK293 cells (VCAM1 [6]): statistically significant decreases

CC[C@H](C)[C@H]1C(=O)N[C@@H](C)C(=O)N(C)[C@@H](CC(C)C)C(=O)N[C@@H](Cc2ccc(OC)cc2)C(=O)N(C)[C@@H](C)C(=O)O[C@H](C)[C@H](N(C)C(=O)[C@H](CC(C)C)N(C)C(=O)[C@H](COC)N(C)C(=O)[C@@H](OC(=O)[C@H](C(C)C)N(C)C)C(C)C)C(=O)N(C)[C@@H](COC)C(=O)N1C [compound 3, [L-Hiv^2, L-MeAla^11]-CbA] (NMe2Val-[Hiv][NMeS](Me)[NMeL][NMeT][NMeS](Me)[NMeI]A[NMeL]Y(Me)[NMeA]; ester 4-C)
Cell viability of HCT116 cells at 72 h ([1]; 72 h, 0.3 nM–3 μM): no change in the cell viability
Response of R66I mutant HCT116 cells at the extended end point ([1]; 6 days (3 + 3 day exposure)): pattern of resistance
Inhibition of VEGF-A at 24 h (VEGF-A): statistically significant inhibition
CALR expression (calreticulin (CALR)): less sensitive
EC50 [2]: < 6000 nM
Number of the 43 secreted proteins whose expression was decreased by <50% [3]: 18
Response of mutant Sec61(R66I) HEK293 cells relative to WT [4]: patterns of resistance
Efficacy in suppressing TNFα-stimulated VCAM1 expression (VCAM1 [5]): partially effective
IC50 (VCAM1 [5]): 620 nM
IC50 ([7]; read-out: IC50, inhibition of GLuc secretion, U87-MG cells expressing GLuc, conditioned medium): < 20 nM
Cytotoxic efficacy range (cancer cell lines): micromolar range
BiP expression (BiP): no statistically significant change
Level of VCAM1 transiently expressed in HEK293 cells (VCAM1 [6]): statistically significant decreases

CC[C@H](C)[C@@H]1C(=O)N[C@@H](C)C(=O)N(C)[C@@H](CC(C)C)C(=O)N[C@@H](Cc2ccc(OC)cc2)C(=O)N(C)[C@H](C)C(=O)O[C@H](C)[C@H](N(C)C(=O)[C@H](CC(C)C)N(C)C(=O)[C@H](COC)N(C)C(=O)[C@@H](OC(=O)[C@H](C(C)C)N(C)C)C(C)C)C(=O)N(C)[C@@H](COC)C(=O)N1C [compound 4, [L-Hiv^2, D-allo-Ile^7]-CbA] (NMe2Val-[Hiv][NMeS](Me)[NMeL][NMeT][NMeS](Me)[dNMeaIle]A[NMeL]Y(Me)[dNMeA]; ester 4-C)
Functional inhibition of GLuc secretion [7]: loss of functional efficacy

CC[C@H](C)[C@@H]1C(=O)N[C@@H](C)C(=O)N(C)[C@@H](CC(C)C)C(=O)N[C@@H](Cc2ccc(OC)cc2)C(=O)N(C)[C@@H](C)C(=O)O[C@H](C)[C@H](N(C)C(=O)[C@H](CC(C)C)N(C)C(=O)[C@H](COC)N(C)C(=O)[C@@H](OC(=O)[C@H](C(C)C)N(C)C)C(C)C)C(=O)N(C)[C@@H](COC)C(=O)N1C [compound 5, [L-Hiv^2, D-allo-Ile^7, L-MeAla^11]-CbA] (NMe2Val-[Hiv][NMeS](Me)[NMeL][NMeT][NMeS](Me)[dNMeaIle]A[NMeL]Y(Me)[NMeA]; ester 4-C)
Functional inhibition of GLuc secretion [7]: loss of functional efficacy

C[C@@]12OC(=O)[C@]1([C@@H](O)[C@@H]1C=CCCC1)NC(=O)[C@@H]2CCCl [marizomib, reference compound]
Effect of Sec61α R66I mutation on cytotoxic response relative to WT HCT116 cells [1]: did not change the cytotoxic efficacy
Response of mutant Sec61(R66I) HEK293 cells relative to WT [4]: highly sensitive

C/C=C(/C)C(=O)O[C@H]1C(C)=C2[C@H]([C@@H]1OC(=O)CCCCCCC)[C@@](C)(OC(C)=O)C[C@H](OC(=O)CCC)[C@@]1(O)[C@H]2OC(=O)[C@@]1(C)O [thapsigargin, reference compound]
BiP, CHOP, sXBP1, GADD34 and IRE1 mRNA expression in GSCs [8]: marked upregulation
